# Hits are enriched below; roughly 9.5% of the tested compounds scored in any of these assays.
# mHtt clearance: mutant huntingtin protein clearance; HeLa Exon1htt(103Q)mCFP, aggregate imaging; zero = plate's median compound well; inhibition, % at 1.5 µM; 47,000 compounds, 0.42% hits; AID 853;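 active means inhibition of aggregate fluorescence above about 70%, also judged a hit by eye on the cell image, limit read from the data, passing the limit was not always enough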;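 further: cells exposed to compound for three days before fixation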
# Jurkat tox 60K: cytotoxicity toward Jurkat cells | 56,000 compounds, 1.2% hits | inhibition, % at 4 µM | Jurkat E6.1 viability, ATP luminescence, 48 h;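 active means inhibition above the mean inhibition of all tested compounds plus 3 SD, cut at about 28% in these data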
# D1 allo mod: allosterically modulates the human D1 dopamine receptor | B-score at 10 µM | P21728 | HEK293 D1, CRE-luciferase, dopamine EC30 potentiation; actives deviate in either direction | 58,000 compounds, 5.9% hits;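 active means luminescence count or its row- and column-corrected plate score outside the 99.7% band of the plate's sample wells, on either side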
# Target sequence (P21728 whole entry, looked up): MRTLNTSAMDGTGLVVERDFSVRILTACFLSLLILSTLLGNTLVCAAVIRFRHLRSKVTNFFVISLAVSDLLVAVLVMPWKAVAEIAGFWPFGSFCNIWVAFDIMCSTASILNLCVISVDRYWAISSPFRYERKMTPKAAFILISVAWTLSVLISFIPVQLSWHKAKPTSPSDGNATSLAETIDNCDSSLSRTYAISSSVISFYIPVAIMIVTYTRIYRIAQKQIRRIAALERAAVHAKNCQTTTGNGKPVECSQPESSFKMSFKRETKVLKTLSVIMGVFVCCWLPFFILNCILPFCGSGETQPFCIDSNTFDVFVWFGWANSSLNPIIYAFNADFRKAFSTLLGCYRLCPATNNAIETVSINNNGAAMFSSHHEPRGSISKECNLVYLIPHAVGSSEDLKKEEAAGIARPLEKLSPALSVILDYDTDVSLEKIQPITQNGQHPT
# M1 antagonist: M1 muscarinic receptor (rat) antagonism. P08482. CHO-M1 cells, Fluo-4 calcium, ACh EC80 antagonist mode; hits give low values. B-score at 10 µM. 64,000 compounds, 3.4% hits. AID 628;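 active means calcium fluorescence response, raw or row-and-column corrected B-score, differing from the plate sample mean either way at a set confidence level, mostly lower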
# M1 agonist: M1 muscarinic receptor agonism; CHO-M1 cells, Fluo-4 calcium fluorescence, agonist mode; hits give high values; 64,000 compounds, 3% hits; B-score at 10 µM;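 active means fluorescence rise, raw or as B-score row- and column-corrected plate score, outside the 99.7% band of its plate's samples, either direction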
# HEK293 NFkB inh: lowers PMA/ionomycin-induced NF-kB signal in HEK293 cells. HEK-293 NF-kB luciferase reporter, luminescence. inhibition, % at 3 µM. 62,000 compounds, 0.21% hits. AID 465;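 active means inhibition above the mean of all tested compounds plus 3 SD, cut at about 40% in these data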
#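 System: NF-kB luciferase reporter HEK-293 cells | Replication: Single test | Control set: DMSO vs reference inhibitor | Evaluation: % inhibition | Schedule: 1 h pretreatment, 16 h stimulation, 37 °C | Probe or stimulus: PMA with ionomycin | Compound dosing: One dose, 3 µM | Detection: Luciferase luminescence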
# A number is an active result; i = inactive; ? = inconclusive; nt = no result shown.
SMILES,mHtt clearance,Jurkat tox 60K,D1 allo mod,M1 antagonist,M1 agonist,HEK293 NFkB inh
Cc1ccc(NC(=O)Cn2nnc(C(=O)Nc3ccc(C)c(C)c3)c2N)cc1,83,nt,nt,i,i,i
O=C(O)CCSc1nc2ccccc2s1,nt,i,-6.48,i,i,i
Cn1c(SCC(N)=O)nnc1C1CCN(C(=O)NC2CCCCC2)CC1,nt,i,i,i,i,i
Cc1ccc(-c2nnn(CC(=O)O)n2)cc1,i,nt,i,i,i,i
CC12CCC(C(=O)NCc3ccc4c(c3)OCO4)(OC1=O)C2(C)C (centres undefined),70.6,i,i,nt,nt,i
COc1ccc(CCNC(=O)c2ccc(NS(=O)(=O)c3c(C)noc3C)cc2)cc1OC,nt,i,i,i,i,i
Cc1ccc2c(CSc3nc4ccccc4c(=O)n3CCCO)cc(=O)oc2c1,nt,i,i,i,9.98,i
O=C(O)CCCNc1cc(N2CCC3(CC2)OCCO3)c2noc3c2c1C(=O)c1ccccc1-3,i,i,i,i,6.19,i
CN(C)c1ccc(N=Cc2ccco2)cc1,nt,i,i,i,i,i
Cc1nn(-c2ccc(Cl)cc2)c2sc(C(=O)N3CCN(C(=O)c4ccco4)CC3)cc12,nt,nt,i,i,2.76,i
CN(C)CCCNC(=O)CCC1CCCCC1,i,i,i,i,i,i
COc1cccc(C(=O)/C=C/Nc2cc(C)ccc2O)c1,i,64.2,i,i,i,i
COCCn1c(SCC(=O)N2CCN(c3ccccc3)CC2)nc2c(c1=O)SC(C)C2 (centres undefined),nt,i,i,i,i,i
CCc1nc(OCCN(CC)CC)c2oc3ccccc3c2n1,nt,i,i,i,i,i
CCOc1ccc(N2CCn3c2nc2c3c(=O)n(CCc3ccccc3)c(=O)n2C)cc1,nt,i,i,i,i,i
COc1ccc(S(=O)(=O)N2CCC(C(=O)NCc3ccccn3)CC2)cc1C,i,i,i,i,i,i
COC(=O)c1sccc1NC(=O)c1csc(C)c1,i,i,i,i,i,i
COc1ccc(OC)c(S(=O)(=O)N2CCC(C(=O)N3CCN(Cc4ccccc4)CC3)CC2)c1,i,i,-5.07,i,i,i
O=C(Nc1nc2ccccc2[nH]1)C1CCCO1 (centres undefined),nt,i,i,i,i,i
COc1ccc(CCNCc2csc3nc4ccccc4n23)cc1OC,i,46.0,i,i,i,i
CCOC(=O)C1=C(C)NC2=C(C(=O)CCC2)C1c1ccsc1 (centres undefined),i,i,i,i,i,i
COc1cc(OC)c(-c2nn3c(-c4ccco4)nnc3s2)cc1OC,nt,i,i,i,4.36,i
COCCOC(=O)c1[nH]c2c(c1C)C(=O)CC(c1ccc(F)cc1)C2 (centres undefined),i,75,nt,i,i,i
COc1ccc(CNC(=O)C(C#N)c2nc3ccccc3nc2N2CCN(C)CC2)cc1 (centres undefined),nt,i,i,i,i,i
Cc1ccc(-n2c(=O)[nH]cc(C(=O)Nc3ccc4c(c3)OCCO4)c2=O)cc1,nt,i,-5.04,i,i,i
SMILES,mHtt clearance,Jurkat tox 60K,D1 allo mod,M1 antagonist,M1 agonist,HEK293 NFkB inh
Cc1ccc(Nc2cc(C)nn2-c2nc(C)cc(=O)[nH]2)cc1,nt,93.5,i,i,i,68.0
CCn1nccc1C(=O)Nc1ccc(Cl)cc1Cl,i,i,i,i,i,i
COC(=O)c1ccccc1NC(=O)CSc1nnc(-c2cccnc2)n1C,i,nt,nt,nt,nt,nt
Cc1cc(-c2cccs2)n[nH]1,nt,i,i,i,i,i
CC(C)C(=O)Nc1ccc(-c2nc3cccnc3o2)cc1,i,i,-3.19,i,i,i
Cc1ccc(S(=O)(=O)N2CCOCC2)cc1C(=O)Nc1ccccn1,i,i,i,i,i,i
Cc1cc(C)n2nc(C(=O)OCC(=O)Nc3ccc4c(c3)OCO4)nc2n1,i,i,-4.9,i,i,i
CCc1cccc2c(C#N)cn(CCOc3ccccc3OC)c12,nt,i,i,i,i,i
Cc1ccc(O)c(NC(=O)CCC2CCCCC2)c1,nt,39.4,i,i,i,i
CCN(CC)CCNC(=O)c1ccc2c(=O)n(CCc3ccccc3)c(=O)[nH]c2c1,i,nt,-3.15,i,i,i
COc1ccc(S(=O)(=O)NCC(=O)N(CC(=O)NCC2CCCO2)c2cc(C)ccc2C)cc1 (centres undefined),nt,nt,nt,i,i,i
CCc1sc(NS(C)(=O)=O)nc1-c1ccccc1,nt,i,i,i,i,i
Cc1ccc(-c2nc(-c3cccnc3)no2)cc1,i,i,-4.9,i,i,i
O=C(C1CCN(S(=O)(=O)c2cccc3cccnc23)CC1)N1CC=C(c2ccccc2)CC1,nt,i,i,i,4.51,i
CCCCOC(=O)c1[nH]c2c(c1C)C(=O)CC(c1cc(OC)c(OC)c(OC)c1)C2 (centres undefined),nt,46,-3.4,i,i,i
COc1ccccc1-n1cnc(N)c1C(=O)c1ccccc1,i,36,i,i,i,i
O=c1[nH]c(Nc2nc3ccccc3o2)nc2c1CCCC2,nt,i,-6.4,i,i,i
O=C(N1CCN(c2ccccn2)CC1)N1c2ccccc2Sc2ccccc21,?,69.3,i,i,i,i
C=CCn1c(SCc2cc(=O)n3ccsc3n2)nc2sc(C)c(C)c2c1=O,nt,i,4.02,i,i,i
CC(=O)N1CCN(CC(=O)Nc2c(Cl)cc(Cl)cc2Cl)CC1,nt,i,i,i,i,i
Cc1nc2ccccc2c(=O)n1NC(=O)c1ccccc1Cl,i,i,i,i,i,i
c1ccc(-c2noc(-c3cccnc3)n2)nc1,nt,i,-4.1,i,i,i
Cn1c(=O)cc(OCCCC(=O)NCc2ccccn2)c2ccccc21,i,i,i,i,i,i
CCn1c(C)nc2cc(-c3nc4n(n3)Cc3ccccc3-4)ccc21,nt,62,nt,i,i,93
COc1cccc(C2=NOC(C(=O)NCc3ccc(F)cc3)C2)c1 (centres undefined),nt,i,i,i,i,i
SMILES,mHtt clearance,Jurkat tox 60K,D1 allo mod,M1 antagonist,M1 agonist,HEK293 NFkB inh
CC1CN(C)C(c2ccccc2)C(C)C12NC(=O)NC2=O (centres undefined),i,nt,nt,nt,nt,nt
Cc1ccccc1NC(=O)Nc1ccccc1C(=O)NCc1ccccc1,i,nt,nt,nt,nt,nt
O=C(NC1=NCCS1)c1ccc(OCC2CCCO2)cc1 (centres undefined),nt,i,-3.03,i,i,i
COc1ccc(CC(=O)NC2CCN(CC(=O)Nc3ccc4c(c3)OCCO4)CC2)cc1OC,i,i,i,i,i,i
Cc1ccc(-n2c(=O)[nH]cc(C(=O)Nc3ccc4c(c3)OCCO4)c2=O)cc1C,i,i,i,i,i,i
COc1ccc(C2NC(=O)NC3=C2CCc2ccccc23)cc1 (centres undefined),i,72,i,i,i,i
OC(CN1CCN(c2ccccc2)CC1)c1ccc2c(c1)CCN2 (centres undefined),i,i,-3.01,i,i,i

# Source: PubChem BioAssay
